# Assay outcomes deposited in PubChem BioAssay by The Scripps Research Institute Molecular Screening Center.
# PRMT1 inh = PRMT1 methyltransferase inhibitors, primary screen, biochemical, fluorescence polarization; inhibition, % at 2.79 µM; hit rate 1.3% among 370,000; AID 652257, 2013; Protein arginine N-methyltransferase 1 (Homo sapiens), Q99873; recombinant PRMT1, activity-based probe fluorescence polarization;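 active = inhibition above about 21% made by adding two undisclosed values, limit read from the data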
# Target sequence (Q99873 whole entry, looked up): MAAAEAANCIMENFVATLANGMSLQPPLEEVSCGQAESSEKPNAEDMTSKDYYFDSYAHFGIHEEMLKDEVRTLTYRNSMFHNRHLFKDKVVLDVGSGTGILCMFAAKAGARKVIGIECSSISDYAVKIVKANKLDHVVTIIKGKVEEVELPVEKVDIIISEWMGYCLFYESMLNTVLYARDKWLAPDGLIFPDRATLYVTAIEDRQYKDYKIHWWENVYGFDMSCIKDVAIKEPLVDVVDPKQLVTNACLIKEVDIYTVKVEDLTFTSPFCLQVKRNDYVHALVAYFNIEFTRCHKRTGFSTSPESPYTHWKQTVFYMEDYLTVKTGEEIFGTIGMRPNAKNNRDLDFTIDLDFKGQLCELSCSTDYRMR
# PAD4 FP inh = human PAD4 inhibitors, primary screen, biochemical, fluorescence polarization, 1536-well format. Protein-arginine deiminase type-4 (Homo sapiens), Q9UM07. recombinant PAD4, RCA probe fluorescence polarization. inhibition, % at 6.36 µM. hit rate 0.41% among 330,000;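 active = percent inhibition above a cutoff equal to the mean of all tested compounds plus 3 SD, cut at about 15% in these data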;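 note: 0% = PAD4 with RCA probe and DMSO and 100% = probe without PAD4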
# GSTO1 counter = inhibitors of recombinant GSTO1, primary screen, counter-screen for RBBP9 inhibitor project, biochemical, fluorescence polarization | activity-based probe fluorescence polarization | inhibition, % at 5.96 µM | hit rate 1.1% among 300,000;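 active = inhibition above the campaign mean inhibition plus 3 SD, cut at about 35% in these data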;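 note: 0% = GSTO1-1 with DMSO and 100% = wells lacking GSTO1-1 enzyme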
# Target sequence (P78417 whole entry, looked up): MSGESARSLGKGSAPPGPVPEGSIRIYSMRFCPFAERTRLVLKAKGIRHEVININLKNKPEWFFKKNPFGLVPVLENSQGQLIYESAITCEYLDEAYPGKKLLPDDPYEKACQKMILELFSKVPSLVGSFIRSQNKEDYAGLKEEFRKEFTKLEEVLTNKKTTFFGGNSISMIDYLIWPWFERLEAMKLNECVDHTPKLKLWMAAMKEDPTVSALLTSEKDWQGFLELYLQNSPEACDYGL
# SIAE primary = human SIAE inhibitors, primary screen, biochemical, fluorescence polarization, FP-Rh probe, 1536-well HTS. Sialate O-acetylesterase (Homo sapiens), Q9HAT2. SIAE FP-Rh probe binding. inhibition, % at 9.66 µM. hit rate 0.69% among 370,000;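 active = inhibition above a cutoff: mean of compounds within the control limits plus 3 SD of those, cut at about 17% in these data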;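 note: 0% = plate median of compound wells and 100% = probe without SIAE protein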
# RBBP9 inh = human RBBP9 inhibitors, primary screen, biochemical, fluorescence polarization, FP-Rh probe, HTS | Serine hydrolase RBBP9 (Homo sapiens), O75884 | recombinant RBBP9 | inhibition, % at 7.94 µM | hit rate 0.2% among 220,000;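 active = inhibition above the campaign mean of all tested compounds plus 3 SD, cut at about 14% in these data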;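 note: plate controls were DMSO wells with RBBP9 for no effect and wells lacking RBBP9 protein for full effect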
#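 System: RBBP9 protein / Buffer or medium: Tris/NaCl buffer pH 8.0 with 0.1% Pluronic / Probe or stimulus: Serine-hydrolase probe FP-Rh, 375 nM pre-mixing / Dosing: 7.94 µM single dose, 0.794% DMSO / Times: enzyme-compound preincubation 30 min, then probe labeling 45 min, 25 °C / Technique: fluorescence polarization (mP), excitation 525 nm, emission 598 nm / Replication: singlicate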
# SIAE inh conf = human SIAE inhibitors, retest, confirmation, biochemical, fluorescence polarization, FP-Rh probe, triplicate | AID 1117263, 2014 | inhibition, % at 9.66 µM | SIAE FP-Rh activity-based probe | hit rate 13% among 2,300 | shares compounds with SIAE primary;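 active = mean inhibition of the replicates above the hit cutoff set in the primary screen, cut at about 17% in these data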;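 note: 0% = SIAE with DMSO and probe and 100% = probe without SIAE; inhibitors lower polarization as more probe stays unbound to SIAE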
# * hit, by the source's call; · = no result shown. Hits are enriched below; roughly 2.7% of the tested compounds scored in any of these assays.
SMILES,PRMT1 inh,PAD4 FP inh,GSTO1 counter,SIAE primary,RBBP9 inh,SIAE inh conf
COc1cc(OC)c(OC)cc1CNC(=O)CCN1C(=O)c2cccc([N+](=O)[O-])c2C1=O,-6,-5,-1,19*,·,8
c1ccc(Nc2nc(-c3ccccc3)nc3ccccc23)cc1,-1,-1,-14,-38,·,·
COCCN1C(=O)N[C@@H](c2cccs2)C(C(C)=O)=C1C,-1,3,0,1,·,·
Cc1ccc(NC(=O)Cn2c(CCC(=O)O)ccc2-c2cccs2)cc1Cl,4,-8,2,126*,-13,1
O=C(c1ccc2c3n(nc2c1)-c1ccccc1CO3)N1CCCCC1,-2,-3,2,17*,·,-2
Nc1cccc2c3c(oc12)CCCC3,0,4,10,18*,·,4
O=C(CCNC(=O)c1ccco1)Nc1ccc(OC(F)F)c(Cl)c1,-4,-6,7,41*,·,0
COc1cc(/C=N/Nc2nc3ccccc3[nH]2)cc(OC)c1O,5,-11,73*,18*,11,16
Cc1cc(SCC(=O)N/N=C/c2ccc(O)cc2O)nc2ccccc12,5,10,-2,23*,·,-8
O=[N+]([O-])c1ccc2[nH]cc(S(=O)(=O)N3CCN(c4cccc(Cl)c4)CC3)c2c1,-1,0,-10,-2,·,·
CC(=O)N1CCN(Cc2nc3cc(NC(=O)c4ccccc4C)ccc3n2C)CC1,0,0,2,4,-8,·
CC1=NN(C(=S)Nc2ccccc2)C(c2ccccc2)C1 (stereo not drawn),2,-1,-6,1,3,·
CCN(CC(=O)Nc1c(F)cccc1F)C(=O)CCSc1ccc(C)cc1,2,1,10,2,·,·
O=C(c1ccccc1)c1ccncc1,-4,-2,-2,28*,2,4
O=C(c1ccc(N2C(=O)CCC2=O)cc1)N1CCCSC1=Nc1ccccc1,-3,·,·,29*,·,5
O=C(Cn1nc(CNc2ccc(Cl)cc2)[n+]2c1CCCCC2)c1ccc(Br)cc1,1,-3,7,4,-1,·
CCn1c(SCC(=O)N2CCCC2)nc2ccccc2c1=O,0,0,0,-6,1,·
N#C/C(=C\c1cc2ccccc2nc1N1CCOCC1)C(=O)Nc1ccc(N2CCOCC2)cc1,1,2,7,20*,-1,7
CCOc1ccc(NC(=O)c2cc3ccccc3cc2O)cc1,0,6,7,18*,-5,-1
COc1cccc(N2CCN(c3ncnc4c3[nH]c3ccc(F)cc34)CC2C)c1 (stereo not drawn),5,0,-14,19*,-6,-4
Cc1cccc(Cc2ncc(C(F)(F)F)cc2Cl)c1,-3,0,3,19*,·,7
CCc1ccc(CNC(=O)CCS(=O)(=O)Cc2ccccc2F)cc1,-1,-2,5,20*,·,4
Nn1c(SCC(=O)Nc2ccc(S(=O)(=O)N3CCCC3)cc2)nnc1C(F)(F)F,1,-1,-3,17*,-6,-6
CCN(CC(=O)Nc1ccc(NC(C)=O)cc1)C(=O)C1CC1,-1,·,·,-5,·,·
C=CCN=C1SC(CC)C(=O)N1S(=O)(=O)c1ccc(C)cc1 (stereo not drawn),-1,-5,-2,-5,-1,·
SMILES,PRMT1 inh,PAD4 FP inh,GSTO1 counter,SIAE primary,RBBP9 inh,SIAE inh conf
O=C(Nc1ccncc1)C1CCN(S(=O)(=O)c2cccc(C(F)(F)F)c2)CC1,0,-4,·,18*,·,0
Cc1ccc(C)c(NC(=O)COC(=O)CC2CC3CCC2C3)c1 (stereo not drawn),-3,-6,·,4,·,·
CCc1nnc(NC(=O)CCn2cnc3ccccc3c2=O)s1,-1,-1,2,22*,-6,1
COc1ccc(Nc2nc(C)nc3c2nnn3Cc2ccccc2)cc1OC,-3,-1,2,17*,-5,-4
COC(=O)Nc1ccc(S(=O)(=O)N2CCCC(C(=O)O)C2)cc1 (stereo not drawn),2,-3,4,19*,-3,5
Cc1cccc(S(=O)(=O)Nc2ccc(C)c3c2OC(C)(C)C3)c1,-1,1,2,24*,1,-7
COc1ccc(N(C(=O)Cc2cccs2)C(C(=O)NC2CCCC2)c2ccncc2)cc1 (stereo not drawn),5,-3,3,0,·,·
COCc1cc(C)[nH]c(=O)c1C(=O)NC12CC3CC(CC(C3)C1)C2,2,1,-2,2,-9,·
Cc1nn(CCCC(=O)Nc2sc3c(c2C#N)CCC3)c(C)c1[N+](=O)[O-],3,3,-1,-1,-6,·
S=C(c1ccc(Cl)cc1)N1CCN(Cc2ccccc2)CC1,1,-3,5,6,-2,·
O=C1C=C(c2ccccc2)C[C@@H](c2ccc(Cl)cc2)C1,1,-4,·,26*,·,0
COc1cc(/C=N/Nc2ccccc2[N+](=O)[O-])cc(OC)c1O,4,-4,26,17,11,·
O=C(CN1CCN(S(=O)(=O)c2ccc(Br)cc2)CC1)Nc1ccc2c(c1)OCO2,2,3,15,4,-7,·
NC(=O)c1ccc(NC(=O)c2cc(S(=O)(=O)N3CCCCC3)ccc2N2CCOCC2)cc1,3,-5,·,21*,·,-3
Cc1cc2oc(=O)cc(CN3CCC(C)CC3)c2c(C)c1Cl,0,6,-5,6,6,·
O=C(CCCSc1ccccc1)Nc1nc(-c2ccccn2)cs1,7,0,6,-8,-5,·
CCOc1ccc(C(CC(=O)O)NC(=O)C2c3ccccc3Oc3ccccc32)cc1 (stereo not drawn),0,-4,0,-6,-1,·
NNC(=O)Cn1c(COc2ccc(Cl)cc2)nc2ccccc21,-2,4,2,-2,-5,·
C=CCN1CCN(Cc2cnc(Cl)s2)CC1,-1,-8,-1,-1,-8,·
C=CCNc1ccc(N2C(=O)C3CCC(C)CC3C2=O)cc1[N+](=O)[O-] (stereo not drawn),-3,1,1,0,1,·
COc1ccc([C@@]23CCN=C2c2[nH]c4ccccc4c2CCN3)c(N)c1,5,·,·,19*,·,2
CCCCN(C(=O)c1ccc([N+](=O)[O-])o1)c1c(N)n(CC(C)C)c(=O)[nH]c1=O,9,-8,16,5,·,·
Cc1ccc(S(=O)(=O)N2CCC(C(=O)NCCN3CCOCC3)CC2)cc1C,-1,4,3,10,·,·
O=C(N/N=C/c1ccoc1)c1ccccc1Br,-3,·,·,-4,·,·
CCOC(=O)c1sc(NNC(=O)c2ccc(C)cc2)nc1C,0,0,0,12,-12,·
O=C(O)c1c2c(nc3ccccc13)/C(=C/c1ccc(O)cc1)CC2,12,0,16,14,-12,·
